Calls of active or inactive are those of the source. The rule behind the calls is not given here.
Tests used:
[1] = target: Signal transducer and activator of transcription 3 (Mus musculus) (UniProt P42227); assay: Inhibition of STAT3 in mouse Ba/F3 NPM-ALK cells at 50 nM; assay type: cell-based; conditions: TDE = time-dependent effect
Procedure, shortened: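 Ba/F3 NPM-ALK or Karpas-299 cells held at 50 nM for times from 15 min onward. Phospho-NPM-ALK and phospho-STAT3 read by Western blot.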

KARPAS-299 [2] = assay: Inhibition of RAS/RAF/MAPK signaling in human Karpas299 cells assessed as ERK phosphorylation; assay type: cell-based
Procedure, shortened: (§1)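 Karpas-299 cells treated for 4 h with increasing concentrations or DMSO. Phospho-ERK and phospho-Akt read by Western blot.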

KARPAS-299 [3] = assay: Inhibition of PI3K/Akt signaling in human Karpas299 cells assessed as Akt phosphorylation; assay type: cell-based; procedure, shortened: as §1
BaF3 = assay: Induction of apoptosis in mouse parental Ba/F3 cells at 50 nM after 48 hrs by annexin V assay; assay type: functional, cell-based
Procedure, shortened: (§2)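 Parental Ba/F3 (with IL-3), Ba/F3 NPM-ALK or SU-DHL-1 cells treated with 50 nM or DMSO for 48 h. Annexin V/7-AAD staining read by flow cytometry; percent Annexin V-positive cells counted.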

SU-DHL-1 = assay: Induction of apoptosis in human SUDHL1 cells at 50 nM after 48 hrs by annexin V assay; assay type: functional; procedure, shortened: as §2
KARPAS-299 [4] = assay: Induction of apoptosis in human Karpas299 cells at 50 nM after 48 hrs by annexin V assay; assay type: functional; conditions: in the assay text read “72 hrs” for “48 hrs”
Procedure, shortened: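 Karpas-299 cells given 50 nM or DMSO, with flow cytometry every 24 h up to 72 h. Annexin V staining gave the percent of positive cells.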

KARPAS-299 [5] = assay: Cell cycle arrest in human Karpas299 cells by accumulation in G1 phase at 25 nM after 72 hrs; assay type: functional
Procedure, shortened: (§3)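 Karpas-299 cells exposed to 25 nM or DMSO for 24, 48 and 72 h, then fixed, stained with propidium iodide and analyzed for cell cycle distribution by flow cytometry. Three separate experiments.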

KARPAS-299 [6] = assay: Cell cycle arrest in human Karpas299 cells by accumulation in S phase at 25 nM after 72 hrs; assay type: functional; procedure, shortened: as §3
[7] = Cmax in human Karpas299 cells xenografted SCID beige mouse at 20 mg/kg, po; assay type: ADME, organism-based, KARPAS-299; parameters: dose 20 mg/kg, route oral; conditions: in vivo
Procedure, shortened: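 Mice given a single oral dose of 20 mg/kg as a solution in 10% 1-methyl-2-pyrrolidinone/90% PEG 300. Plasma levels measured to give Cmax, bioavailability and elimination half-life.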

Mus musculus [8] = assay: Toxicity in human Karpas299 cells xenografted in SCID beige mouse at 10 mg/kg, po; assay type: organism-based, KARPAS-299; parameters: dose 10 mg/kg, route oral; conditions: in vivo
Procedure, shortened: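 Female Fox Chase SCID_Beige mice bearing i.v. Karpas-299 cells received 10 mg/kg orally once daily from 72 h after injection. Watched for signs of compound- or disease-related toxicity.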

BCR-ABL = assay: Antilymphomal activity against mouse Ba/F3 BCR-ABL cells xenografted in SCID beige mouse assessed as reduction in bioluminescence signal at 10 mg/kg, po once daily after 2 weeks; assay type: functional, organism-based; parameters: dose 10 mg/kg
Procedure, shortened: (§4)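 Female Fox Chase SCID_Beige mice injected in the tail vein with 1 × 10⁶ luciferase-expressing Ba/F3 BCR-ABL or Ba/F3 NPM-ALK cells. From 72 h, 10 mg/kg given orally once daily in 10% 1-methyl-2-pyrrolidinone/90% PEG 300, or vehicle. Bioluminescence imaged after 2 weeks; spleens weighed.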

[9] = Antilymphomal activity against mouse Ba/F3 NPM-ALK cells xenografted in SCID beige mouse assessed as reduction in bioluminescence signal at 10 mg/kg, po once daily after 2 weeks relative to control; assay type: functional; parameters: scale not given: the % may be the effect or the level left; procedure, shortened: as §4
Mus musculus [10] = assay: Toxicity in mouse Ba/F3 NPM-ALK cells xenografted in SCID beige mouse assessed as reduction in spleen weight at 10 mg/kg, po; assay type: organism-based; parameters: dose 10 mg/kg, route oral; scale not given: the % may be the effect or the level left; conditions: in vivo
KARPAS-299 [11] = assay: Antilymphomal activity against human Karpas299 cells xenografted in SCID beige mouse assessed as reduction in NPM-ALK phosphorylation after 3.5 weeks of […] at 10 mg/kg for 3 days; assay type: functional, organism-based; parameters: dose 10 mg/kg
Procedure, shortened: (§5)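 Female Fox Chase SCID_Beige mice given 1 × 10⁶ Karpas-299 cells by tail vein. Treatment began at 3.5 weeks, once palpable lymphomas had formed. Drug at 10 mg/kg or vehicle for 3 days, 3 mice per arm. Killed 4 h after the third dose. Excised lymph nodes immunoblotted for NPM-ALK and Stat3 phosphorylation.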

KARPAS-299 [12] = assay: Antilymphomal activity against human Karpas299 cells xenografted in SCID beige mouse assessed as reduction in downstream target STAT3 phosphorylation after 3.5 weeks of […] at 10 mg/kg for 3 days; assay type: functional, organism-based; parameters: dose 10 mg/kg; procedure, shortened: as §5
KARPAS-299 [13] = assay: Antilymphomal activity against human Karpas299 cells xenografted in SCIDbeige mouse assessed as reduction in CD30 expression in lymph nodes after 3.5 weeks of […] at 10 mg/kg for 3 days; assay type: functional, organism-based; parameters: dose 10 mg/kg
Procedure, shortened: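 Female Fox Chase SCID_Beige mice given Karpas-299 cells i.v. and left 3.5 weeks until lymphomas were palpable. Then dosed at 10 mg/kg or vehicle for 3 days. Killed 4 h after the third dose. Excised lymph node sections scored for CD30 by immunohistochemistry.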

KARPAS-299 [14] = assay: Inhibition of human Karpas299 cells assessed as reduction in CD30 receptor expression on cell surface after 24 hrs; assay type: functional; parameters: scale not given: the % may be the effect or the level left
Procedure, shortened: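 Karpas-299 cells cultured with drug for 24 h. Surface CD30 receptor expression then measured.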

Chain of Signal transducer and activator of transcription 3 (Mus musculus) (P42227 whole entry): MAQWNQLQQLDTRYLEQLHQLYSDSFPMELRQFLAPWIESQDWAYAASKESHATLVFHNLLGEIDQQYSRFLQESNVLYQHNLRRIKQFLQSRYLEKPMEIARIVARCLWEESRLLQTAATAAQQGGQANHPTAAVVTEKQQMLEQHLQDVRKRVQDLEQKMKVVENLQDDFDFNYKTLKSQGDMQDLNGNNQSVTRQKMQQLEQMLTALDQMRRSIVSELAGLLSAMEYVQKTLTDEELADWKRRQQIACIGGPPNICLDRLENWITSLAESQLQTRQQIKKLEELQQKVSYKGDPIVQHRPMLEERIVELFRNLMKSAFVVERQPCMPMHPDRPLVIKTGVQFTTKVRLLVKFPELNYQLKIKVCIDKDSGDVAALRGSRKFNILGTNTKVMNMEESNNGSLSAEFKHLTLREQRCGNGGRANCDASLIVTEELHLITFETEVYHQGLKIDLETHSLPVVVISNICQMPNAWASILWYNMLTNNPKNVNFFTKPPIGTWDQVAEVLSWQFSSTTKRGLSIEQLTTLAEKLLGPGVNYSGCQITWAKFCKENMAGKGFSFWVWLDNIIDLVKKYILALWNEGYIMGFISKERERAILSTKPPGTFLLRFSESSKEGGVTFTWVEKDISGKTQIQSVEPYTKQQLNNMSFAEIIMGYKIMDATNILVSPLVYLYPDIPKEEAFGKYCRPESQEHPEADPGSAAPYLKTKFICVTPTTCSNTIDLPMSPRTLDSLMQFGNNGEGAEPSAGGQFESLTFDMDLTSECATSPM

Activity [1]: tde
Cmax [7]: 800 nM
SMILES: COc1cc(N2CCC(N3CCN(C)CC3)CC2)ccc1Nc1ncc(Cl)c(Nc2ccccc2S(=O)(=O)C(C)C)n1 [TAE-684]
Activity (KARPAS-299 [2]): Dose-dependent effect
Activity (KARPAS-299 [3]): Dose-dependent effect
Activity (BaF3): inactive
Activity (SU-DHL-1): 70%
Activity (KARPAS-299 [4]): 20%
Activity (KARPAS-299 [5]): 72%
Activity (KARPAS-299 [6]): 14%
Activity (Mus musculus [8]): Non-toxic
Activity (BCR-ABL): inactive
Activity [9]: >99%
Activity (Mus musculus [10]): 80%
Activity (KARPAS-299 [11]): Active
Activity (KARPAS-299 [12]): Active
Activity (KARPAS-299 [13]): Active
Activity (KARPAS-299 [14]): 80%

Reference: ChEMBL document CHEMBL1156430, “Identification of NVP-TAE684, a potent, selective, and efficacious inhibitor of NPM-ALK” (Proc Natl Acad Sci U S A, 2007)
